From ChEMBL document CHEMBL5712078, “BRD9 Inhibition, Alone or in Combination with Cytostatic Compounds as a Therapeutic Approach in Rhabdoid Tumors” (Int J Mol Sci, 2017)

Legend:
[1] = system: BT-12; test: Synergistic cytotoxicity against human BT-12 cells assessed as combination index incubated for 72 hrs in presence of carboplatin by MTT-based Chou-Talalay method; format: functional
How it was run: (§1)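 MTT combination assay. BT12 in IMDM/20% FBS at 5000 cells/well; G401 in DMEM/10% FBS. Drugs added 24 h after seeding, with I-BRD9 and cytostatic at a fixed 10:1 ratio (final ranges 0.001–100 µM and 0.0001–10 µM). After 72 h: MTT for 3 h, dissolved in isopropanol/0.04 N HCl, read at 570/630 nm. Technical triplicates, ≥3 independent runs; combination index by Chou–Talalay median-effect analysis.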

[2] = system: G-401; test: Synergistic cytotoxicity against human G-401 cells assessed as combination index incubated for 72 hrs in presence of carboplatin by MTT-based Chou-Talalay method; format: functional; how it was run: as §1
[3] = system: G-401; test: Induction of apoptosis in human G-401 cells assessed as necrotic cells at 10 uM incubated for 72 hrs by flow cytometry analysis (Rvb= 5.7+/-1.9 %); format: functional
How it was run: (§2)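 Annexin V/PI flow assay. G401 at 10,000 cells/mL and BT12 or Chla266 at 30,000 cells/mL were seeded in 12-well plates. Next day medium was replaced with medium holding I-BRD9 or BI-9564 at 0, 5, 10 or 20 µM final for 72 h. Cells were washed in PBS, stained with FITC-Annexin V and propidium iodide for 15 min in the dark at room temperature, then read by flow cytometry. Percentage of dead cells, n ≥3, mean ± SD, one-way ANOVA versus control.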

[4] = system: BT-12; test: Induction of cell cycle arrest in human BT-12 cells assessed as accumulation of cells at G1 phase at 10 uM incubated for 72 hrs by flow cytometry analysis (reference value: 69+/-1.9%); format: functional
How it was run: (§3)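 Cell cycle. Seeding and 72 h treatment as for the apoptosis assay, with I-BRD9 or BI-9564 at 0, 5, 10 or 20 µM final. A 100 µL cell suspension was stained with DAPI and read by flow cytometry. Percentage of cells in G1, n ≥3, mean ± SD, one-way ANOVA versus control.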

[5] = system: G-401; test: Anti-proliferative activity against human G-401 cells assessed as inhibition cell growth incubated for 72 hrs in presence of doxorubicin by MTT-based Chou-Talalay method; format: functional; details: G-401, 72 h
How it was run: (§4)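 Combination MTT assay. I-BRD9 and carboplatin, doxorubicin or vincristine were given together at a fixed 10:1 ratio, with cytostatics 0.0001–10 µM final, added 24 h after seeding. MTT read-out at 570/630 nm after 3 h formazan solubilisation. Combination index from the Chou–Talalay median-effect method: CI <1 synergism, CI >1 antagonism. n ≥3.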

[6] = system: CHLA-266; test: Induction of cell cycle arrest in human CHLA-266 cells assessed as accumulation of cells at G1 phase incubated for 72 hrs by flow cytometry analysis; format: functional, cell-based; details: dose 5-20 µM
How it was run: (§5)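 72 h DAPI flow-cytometry cell-cycle assay. Chla266 in IMDM/20% FBS seeded at 30,000 cells/mL; G401 in DMEM/10% FBS at 10,000 cells/mL; 1 mL/well, 37 °C, 5% CO2. Next day the medium was replaced with inhibitor at final 0, 5, 10 or 20 µM. Cells were harvested, PBS-washed, and the G1 percentage was read. n ≥ 3, mean ± SD, one-way ANOVA vs control.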

[7] = system: G-401; test: Induction of cell cycle arrest in human G-401 cells assessed as accumulation of cells at G1 phase at 10 uM incubated for 72 hrs by flow cytometry analysis (Rvb =46.7+/-1.9 %); format: functional; how it was run: as §5
[8] = system: G-401; test: Induction of cell cycle arrest in human G-401 cells assessed as accumulation of cells at G1 phase at 20 uM incubated for 72 hrs by flow cytometry analysis (reference value: 46.7+/-1.9 %); format: functional; how it was run: as §5
[9] = system: BT-12; test: Induction of apoptosis in human BT-12 cells assessed as necrotic cells at 20 uM incubated for 72 hrs by flow cytometry analysis (Rvb= 9.1+/-2.8 %); format: functional; how it was run: as §2
[10] = system: G-401; test: Induction of apoptosis in human G-401 cells assessed as necrotic cells at 20 uM incubated for 72 hrs by flow cytometry analysis (Rvb= 5.7+/-1.9 %); format: functional; how it was run: as §2
[11] = Anti-proliferative activity against human KD cells assessed as cell viability incubated for 72 hrs by MTT assay; format: functional, cell-based
How it was run: (§6)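 MTT proliferation assay. Cells were seeded at 3000 (BT16, KD, G401) or 5000 (BT12, Chla266) cells per well and drug was added after 24 h, final 0.001–100 µM. Read at 72 or 144 h; 144 h wells got fresh medium and drug on day 3. MTT for 3 h, formazan dissolved in isopropanol/0.04 N HCl, absorbance at 570/630 nm. Technical triplicates, ≥3 independent runs, IC50 derived.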

[12] = system: BT-12; test: Induction of apoptosis in human BT-12 cells assessed as necrotic cells incubated for 72 hrs by flow cytometry analysis; format: functional, cell-based; details: dose 5-20 µM; how it was run: as §2
[13] = system: G-401; test: Induction of cell cycle arrest in human G-401 cells assessed as accumulation of cells at G1 phase at 5 uM incubated for 72 hrs by flow cytometry analysis (reference value: 46.7+/-1.9%); format: functional; how it was run: as §5
[14] = system: CHLA-266; test: Induction of apoptosis in human CHLA-266 cells assessed as necrotic cells incubated for 72 hrs by flow cytometry analysis; format: functional, cell-based; details: dose 5-20 µM; how it was run: as §2
[15] = system: BT-12; test: Induction of cell cycle arrest in human BT-12 cells assessed as accumulation of cells at G1 phase at 5 uM incubated for 72 hrs by flow cytometry analysis (Rvb =69+/-1.9%); format: functional; how it was run: as §3
[16] = system: G-401; test: Induction of cell cycle arrest in human G-401 cells assessed as accumulation of cells at G1 phase incubated for 72 hrs by flow cytometry analysis; format: functional, cell-based; details: dose 5-20 µM; how it was run: as §5
[17] = system: BT-12; test: Induction of cell cycle arrest in human BT-12 cells assessed as accumulation of cells at G1 phase at 20 uM incubated for 72 hrs by flow cytometry analysis (reference value: 69+/-1.9%); format: functional; how it was run: as §3
[18] = system: BT-12; test: Anti-proliferative activity against human BT-12 cells assessed as inhibition cell growth incubated for 72 hrs in presence of vincristine by MTT-based Chou-Talalay method; format: functional; details: BT-12, 72 h; how it was run: as §4
[19] = system: BT-12; test: Induction of apoptosis in human BT-12 cells assessed as necrotic cells at 5 uM incubated for 72 hrs by flow cytometry analysis (reference value: 9.1+/-2.8 %); format: functional; how it was run: as §2
[20] = Anti-proliferative activity against human KD cells assessed as cell viability incubated for 144 hrs by MTT assay; format: functional, cell-based; how it was run: as §6
[21] = system: G-401; test: Anti-proliferative activity against human G-401 cells assessed as inhibition cell growth incubated for 72 hrs in presence of vincristine by MTT-based Chou-Talalay method; format: functional; details: G-401, 72 h; how it was run: as §4
[22] = system: G-401; test: Synergistic cytotoxicity against human G-401 cells assessed as combination index incubated for 72 hrs in presence of vincristine by MTT-based Chou-Talalay method; format: functional; how it was run: as §1
[23] = system: CHLA-266; test: Induction of cell cycle arrest in human CHLA-266 cells assessed as accumulation of cells at G1 phase at 10 uM incubated for 72 hrs by flow cytometry analysis (reference value: 74.2+/-3.6%); format: functional; how it was run: as §3
[24] = system: BT-12; test: Anti-proliferative activity against human BT-12 cells assessed as cell viability incubated for 72 hrs by MTT assay; format: functional, cell-based; details: BT-12, 72 h; how it was run: as §6
[25] = system: G-401; test: Anti-proliferative activity against human G-401 cells assessed as cell viability incubated for 144 hrs by MTT assay; format: functional, cell-based; details: G-401, 144 h; how it was run: as §6

CCn1cc(-c2cccc(C(F)(F)F)c2)c2sc(C(=N)NC3CCS(=O)(=O)CC3)cc2c1=O
CI [1]: 1.01 | CI [2]: 0.37 | Activity [3]: 18.8% | Activity [4]: 80.1% | IC50 [5]: 0.096 µM | Activity [6]: Dose-Dependent Effect | Activity [7]: 67.1% | Activity [8]: 78.1% | Activity [9]: 34.6% | Activity [10]: 70.8% | IC50 [11]: 8.1 µM | Activity [12]: Dose-Dependent Effect | Activity [13]: 53% | Activity [14]: Dose-Dependent Effect | Activity [15]: 75% | Activity [16]: Dose-Dependent Effect | Activity [17]: 85.6% | IC50 [18]: 16.7 µM | Activity [19]: 19.9% | IC50 [20]: 7.1 µM | IC50 [21]: 0.008 µM | CI [22]: 9 | Activity [23]: 82.7% | IC50 [24]: 21.2 µM | IC50 [25]: 6.1 µM
